Assays:
Format in all cases: cell-based, Saccharomyces cerevisiae
pre-60S particles = test: affinity purification of Rpl5-FTpA constructs; conditions: Flag-TEV-ProtA bait
In short: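 Rpl5 variants tagged with Flag-TEV-ProtA were purified from a 2-liter yeast culture pellet. Steps: IgG-Sepharose 90 min, TEV elution 120 min, FLAG beads 45 min, FLAG-peptide elution. Eluates were run alongside pre-60S particles purified via Nsa2-FTpA and FTpA-Rsa4, then analysed by SDS-PAGE and Western blot.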

[1] = test system: intracellular localization in yeast; test: in vivo localization of Rpl5-GFP; conditions: GFP fusion, wild-type strain, fluorescence microscopy
In short: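 A wild-type strain carried plasmid-borne Rpl5-GFP or Rpl5 Δloop2+3-GFP. Cells were grown to ~OD 0.5 in selective medium at 30°C, harvested and washed in water. They were imaged by fluorescence microscopy at room temperature (100×, NA 1.4 oil objective, EGFP filter set).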

RPL5 shuffle strain = test: complementation of rpl5Δ; conditions: SDC+FOA, 30°C, 5 d

B1: Rpl5Δloop2+3 (protein)
chain: MAFQKDAKSSAYSSRFQTPFRRRREGKTDYYQRKRLVTQHKAKYNTPKYRLVVRFTNKDIICQIISSTITGDVVLAAAYSHELPRYGITHGLTNWAAAYATGLLIARRTLQKLGLDETYKGPRPFKVFLDIGLQRTTTGARVFGALKGASDGGLYVPHSENRFPGWDRIFGGHVSQYMEELADDDEERFSELFKGYLADDIDADSLEDIYTSAHEAIRADPAFKPTEKKFTKEQYAAESKKYRQTKLSKEERAARVAAKIAALAGQQ
co-purified Spb1 and Nop2 (pre-60S particles): enriched
co-purified particles / Syo1 (pre-60S particles): recovered its import factor Syo1 ([Kressler et al., 2012a]) and pre-60S particles
co-purified Nsa2 (pre-60S particles; SDS-PAGE and Western blot): normal amounts of Nsa2
co-purified Rpl10 (uL16) (pre-60S particles; SDS-PAGE and Western blot): lacked Rpl10 (uL16)
co-purified Rsa4 (pre-60S particles; SDS-PAGE and Western blot): reduced levels of Rsa4
intracellular localization [1]: accumulated inside the nucleus
growth / viability (complementation) (RPL5 shuffle strain): lethal phenotype
